Wee1 degr inh: human Wee1 degradation inhibition, primary screen; HeLa Luc-Wee1K328M stability, luciferase luminescence; 100% = proteasome inhibitor MG132 effect; reporter increase, % at 5 µM; actives 1.2% (n = 220,000); AID 1321;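 active = activation above the mean of all tested compounds plus 3 SD, set per screening run, cut at about 8.8% in these data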;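 note: cells exposed to compound for 20 h before luminescence read; 0% = DMSO alone and 100% = MG132 at 30 µM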
FID counter: displaces DNA intercalator in HCV helicase counter-screen; AID 1845; DNA fluorescent intercalator displacement, fluorescence; inhibition, % at 7.9 µM; actives 0.17% (n = 290,000); in the data active = inhibition above about 37%;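 note: 0% = vehicle and 100% = reference compound; higher means more ethidium bromide displaced from hairpin DNA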
Rad51 HR inh: blocks human Rad51 in homologous recombination | Q06609 | hRad51 DNA strand exchange, fluorescence dequenching | inhibition, % at 10 µM | actives 0.085% (n = 200,000) | AID 1385;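 active = inhibition above 40% at the single screening dose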;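 note: 0% = DMSO control wells and 100% = blanks with heterologous ssDNA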
Target sequence (Q06609 whole entry, looked up): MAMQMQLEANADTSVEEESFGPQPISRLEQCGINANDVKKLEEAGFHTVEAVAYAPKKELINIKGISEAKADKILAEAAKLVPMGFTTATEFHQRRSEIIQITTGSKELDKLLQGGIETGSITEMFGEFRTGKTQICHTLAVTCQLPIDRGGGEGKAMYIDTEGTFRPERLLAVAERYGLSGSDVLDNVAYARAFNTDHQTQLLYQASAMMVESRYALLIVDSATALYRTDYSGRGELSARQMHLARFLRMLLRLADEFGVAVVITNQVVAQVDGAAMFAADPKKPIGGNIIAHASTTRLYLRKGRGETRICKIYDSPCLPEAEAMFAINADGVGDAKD
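material = hRad51 filaments on single-stranded DNA | timing = filaments 15 min 37 °C, then compound 30 min | signal = FRET fluorescence dequenching, excitation 485 nm, emission 520 nm | benchmarks = control wells and blank wells on each plate | evaluation = percent inhibition relative to plate controls and blanks | compound = 10 µM final, single point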
RBBP9 inh: inhibitors of human serine hydrolase RBBP9 | O75884 | recombinant RBBP9, FP-Rh probe fluorescence polarization | inhibition, % at 7.94 µM | actives 0.2% (n = 220,000);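 active = inhibition above the campaign mean of all tested compounds plus 3 SD, cut at about 14% in these data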;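 note: plate controls were DMSO wells with RBBP9 for no effect and wells lacking RBBP9 protein for full effect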
Target sequence (O75884 whole entry, looked up): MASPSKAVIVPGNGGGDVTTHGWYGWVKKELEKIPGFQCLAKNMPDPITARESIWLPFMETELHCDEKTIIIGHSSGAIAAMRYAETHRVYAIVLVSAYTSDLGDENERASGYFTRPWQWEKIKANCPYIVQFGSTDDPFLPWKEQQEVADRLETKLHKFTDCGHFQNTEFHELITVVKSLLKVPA
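Test system: recombinant human RBBP9; Timing: 30 min then 45 min, 25 °C; Detection: fluorescence polarization; Control set: RBBP9 with DMSO as uninhibited control, no-protein wells as full inhibition; Compound dosing: one concentration, 7.94 µM nominal, 0.794% DMSO; Probe or stimulus: FP-Rh activity-based probe, 375 nM before mixing.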
Wee1 degr conf: human Wee1 degradation inhibition, confirmation | shares compounds with Wee1 degr inh | HeLa Luc-Wee1K328M degradation, luminescence; vehicle 0%, proteasome-blocked wells 100% | activation, % at 5 µM | actives 4% (n = 1,100) | AID 1410; in the data active = activation above about 8.9%
Starred values were filed as active, the others as inactive; x = no result shown. Shown are actives, neighbours in structure and some others; about 1.2% of the full set was active somewhere.

SMILES	Wee1 degr inh	FID counter	Rad51 HR inh	RBBP9 inh	Wee1 degr conf
CCOc1ccc(-c2nc(CN3CCCCC3CCn3cccn3)c(C)o2)cc1 (configuration not stated)	0.1	3.0	-6.6	-9.8	x
O=C(NCCN1CCOCC1)C1CCC(=O)N1Cc1ccc(F)cc1 (configuration not stated)	10.9*	-0.4	3.9	2.1	4.7
CCOC(=O)N1CCN(C(=O)Cn2nc(C)n3nc(-c4ccc(CC)cc4)cc3c2=O)CC1	x	-20.5	x	x	x
O=C(Nc1ccc2c(c1)OCCO2)c1ccco1	2.4	-3.9	5.6	-9.2	x
CCc1sc(C(=O)Nc2cccc(C(C)=O)c2)cc1C	-1.0	-15.8	-1.9	-11.8	x
Cc1ccc(-c2nn(Cc3ccccc3)cc2/C=C/C(=O)O)cc1C	-2.0	-40.2	-7.1	0.8	x
O=C1OCC2=C1C(c1ccc(Cl)cc1)CC(=O)N2c1ccc(F)cc1 (configuration not stated)	13.6*	-7.1	1.5	-7.5	1.8
CCSc1nc2ccccc2c(=O)n1-c1c(C)n(C)n(-c2ccccc2)c1=O	1.6	-16.9	-2.7	-12.7	x
CCOC(=O)N1CCN(c2ccccc2O)CC1	1.2	-6.2	-9.7	2.8	x
CC(=O)c1c(C(C)=O)c(C)n(-c2cccc([N+](=O)[O-])c2)c1C	1.9	-3.6	6.5	2.9	x
CCN(CC)CCOCCOC(=O)C1(c2ccccc2)CCCC1	x	x	-0.8	x	x
CCOc1ccc(NC(=O)CN2CCc3cc4c(cc3C2)OCCCO4)cc1OCC	x	-13.5	x	x	x
COc1ccc(C(C(=O)Nc2ccc(C(C)C)cc2)N(Cc2ccco2)C(=O)CC2NC(=O)NC2=O)cc1 (configuration not stated)	15.8*	-31.8	7.2	0.0	3.6
O=C(NC1CCCCC1)NC1CC2CCC(C1)N2C(=O)NC1CCCCC1 (configuration not stated)	15.4*	-0.5	3.7	3.7	-0.8
CCOC(=O)N1CCN(C(=O)C2CCN(c3nnc(-n4cccc4)s3)CC2)CC1	x	-42.1	x	x	x
CSCCC(NS(=O)(=O)c1ccc2ccccc2c1)C(=O)OCC(=O)c1ccc(C(C)C)cc1 (configuration not stated)	11.4*	-30.8	-5.7	-12.5	-2.9
CN(C)CCCNS(=O)(=O)c1ccc(Oc2ncc(C(F)(F)F)cc2Cl)cc1	-0.9	17.4	-1.2	-7.6	x
Cc1ccc(C(C(=O)NCc2ccco2)N(C(=O)CNC(=O)c2cccs2)c2c(C)cc(C)cc2C)cc1 (configuration not stated)	11.5*	-4.0	-4.1	-5.9	0.4
COc1ccc(CCNC(=O)C2CCN(S(=O)(=O)c3cccc4cccnc34)CC2)cc1OC	x	-45.7	x	x	x
CCOC(=O)Nc1ccc2c(c1)N(C(=O)CN1CCN(C)CC1)c1ccccc1S2	1.3	11.8	-6.5	10.0	x
Cc1ccccc1NC(=O)c1cc(C(=O)c2cc(Cl)ccc2O)cn(-c2ccccc2C)c1=O	13.9*	-8.4	-7.4	-33.6	0.1
O=C(N/N=C/C1=Cc2ccccc2OC1)c1ccncc1	12.9*	-8.8	-1.2	2.0	-0.8
COc1cccc(NC(=O)CSc2nc3scc(C)c3c(=O)[nH]2)c1	x	-14.9	x	x	x
C/C(=N/Oc1nc(C)cc(C)n1)c1ccc(Br)cc1	0.0	-12.9	2.1	4.6	x
Cc1ccc(C)c(C(=O)NC(C)CCc2ccccc2)c1 (configuration not stated)	16.0*	-15.0	-0.5	-14.0	-3.5
SMILES	Wee1 degr inh	FID counter	Rad51 HR inh	RBBP9 inh	Wee1 degr conf
Cc1ccccc1CSCC(=O)Nc1ccccc1Br	x	-11.0	x	x	x
O=C(Nc1cccc(-c2nc3ccccc3o2)c1)c1cccnc1	0.7	-7.8	3.4	-7.7	x
Cc1cc(C)c2c(N=NN(C)C)[nH]nc2n1	12.8*	-3.2	1.0	-15.6	-1.0
COc1ccc(C(=O)CCN2CCN(c3ccc(OC)cc3)CC2)cc1	x	7.2	x	x	x
C=CCNCCCOc1ccc(C(C)(C)c2ccccc2)cc1	12.9*	12.0	19.2	-6.6	-1.2
CC(=O)NS(=O)(=O)c1ccc(NC(=O)CSc2ccc(Cl)cc2)cc1	12.8*	-4.6	-0.5	-1.2	1.4
O=C(NCCc1ccccc1)/C(=C\c1ccccc1)NC(=O)c1ccco1	x	-8.9	x	x	x
Cc1ccc(OCC(O)Cn2c(=N)n(CCN3CCCCC3)c3ccccc32)cc1 (configuration not stated)	-3.5	31.9	2.7	-0.2	x
CCOC(=O)c1c(CSc2ccccc2)n(C)c2cc(Br)c(OCC(O)CNC(CO)(CO)CO)cc12 (configuration not stated)	11.5*	24.0	29.7	-7.2	3.5
CCOC(=O)C1(Cc2cccc(OC)c2)CCN(CC2CC=CCC2)CC1 (configuration not stated)	12.4*	4.8	4.1	-9.7	1.4
Cn1cnc2cc(NCc3ccc(Cl)cc3)ccc21	x	2.2	x	x	x
CCOc1ccc(C(=O)C(CCC(CN(C)C)C(=O)c2ccc(OCC)cc2)CN(C)C)cc1 (configuration not stated)	-1.8	14.4	-4.3	-3.5	x
O=c1cc(-c2ccccc2Cl)oc2c(NS(=O)(=O)c3cccs3)ccc(O)c12	x	x	-2.1	x	x
CC(C)N1CCC(N2CCN(Cc3ccc(Oc4ncccn4)cc3)CC2CCO)CC1 (configuration not stated)	12.8*	6.5	-13.2	-4.2	-0.4
O=C1N=c2ccccc2=C1c1sc(Nc2ccc(O)cc2)nc1O	-2.1	7.0	18.3	-4.8	x
O=C(Nc1cccnc1)c1sc2cccc(F)c2c1Cl	14.6*	-11.4	-17.5	-8.5	-0.7
O=C(c1ccncc1)N1N=C2CCCCCC2C1(O)C(F)(F)F (configuration not stated)	0.8	-6.5	14.5	-8.0	x
N#Cc1c(C(F)(F)F)cc(C2CC2)[nH]c1=O	14.7*	10.2	4.5	5.0	1.5
CC1=C(C(=O)Nc2cccc(C(=O)N3CCN(c4cccc(C(F)(F)F)c4)CC3)c2)SCCO1	x	-65.4	x	x	x
CCN(CC)CCOC(=O)C1(c2ccccc2)CCOCC1	13.9*	0.7	-13.1	7.5	0.4
CC1CCC(C(C)C)C(OC(=O)Cn2c(-c3ccc(Br)cc3)[n+](C)c3ccccc32)C1 (configuration not stated)	5.6	25.5	2.1	-5.8	x
COc1cccc(NC(=O)Nc2ccc3c(c2)nnn3C)c1	15.8*	-4.0	-10.2	-7.2	-0.5
O=[N+]([O-])/C=C\c1ccc(N2CCCC2)c(F)c1	15.8*	-1.2	-42.4	-1.8	0.0
NC(=O)C1CC(=O)N(c2ccc(OCc3ccccc3Cl)cc2)C1 (configuration not stated)	0.1	-18.4	4.0	-8.8	x
CCCS(=O)(=O)N1CCN(S(=O)(=O)c2ccccc2[N+](=O)[O-])CC1	11.1*	3.4	-42.9	0.7	-1.3
SMILES	Wee1 degr inh	FID counter	Rad51 HR inh	RBBP9 inh	Wee1 degr conf
Cc1ccc(CCNC(=O)CNC(=S)N(Cc2ccccc2)Cc2cccnc2)cc1	15.4*	-39.7	21.0	-3.5	-0.4
Cc1ccc2nc(NCc3ccccc3)[nH]c2c1	17.1*	-8.1	-0.2	-9.4	29.4*
CC(C)CC(=O)Nc1ccc(-c2nc3ccccc3c(=O)[nH]2)cc1	13.4*	-2.6	x	-6.4	-1.2
CCOC(=O)C1CCN(S(=O)(=O)c2ccc3c(c2)CCN3C(=O)C2CCC2)CC1	x	-37.1	x	x	x
COc1ccc(C2/C(=C(\O)c3ccc4c(c3)OCCO4)C(=O)C(=O)N2CCCN(C)C)cc1 (configuration not stated)	-1.0	-3.0	-2.3	0.0	x
O=C(/C=C/c1cccnc1)/C=C/c1cccnc1	17.6*	-7.8	9.3	-7.3	21.6*

Screening results as filed in PubChem.
